Consider 18 compounds from ChEMBL document CHEMBL1125197, “Studies on uricosuric diuretics. 4. Three-dimensional structure-activity relationships and receptor mapping of (aryloxy)acetic acid diuretics” (1991).

Structures are written as SMILES.

The subject of the test is Rattus norvegicus. Put plainly: Diuretic activity after peroral administration of 100 mg/Kg in rats. Type of test: functional, Urine. The gist of the method: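 Seven-week-old Wistar–Imamichi rats, fasted 24 h, in groups of five matched for urine output; forced urination before dosing. Oral dose of 100 mg/kg, suspended in physiological saline with 3% gum arabic at 25 mL/kg. Controls received vehicle alone. Animals kept fasted in separate metabolic cages, with urine collected for 6 h. Urine volume expressed as % of control (100%).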
As for `O=C(c1cccs1)c1cc2c(c(Cl)c1Cl)O[C@H](C(=O)O)C2`, the Relative activity was 400%. The result for `C[C@]1(c2ccccc2)Cc2cc(OCC(=O)O)c(Cl)c(Cl)c2C1=O` reads 350%. Turning to `O=C(c1cccs1)c1cc2c(c(Cl)c1Cl)O[C@@H](C(=O)O)C2`, the Relative activity is less than 100%.

`C[C@@]1(c2ccccc2)Cc2cc(OCC(=O)O)c(Cl)c(Cl)c2C1=O`: the Relative activity is recorded as 200%.

For `O=C(O)COc1ccc2c(-c3ccccc3F)noc2c1Cl`, the Relative activity is listed as 250%. In the case of `O=C(O)C1Cc2cc3c(-c4ccccc4)noc3c(Cl)c2O1` (stereo not drawn) it was 300%; in that of `O=C(O)C1Cc2cc(-c3noc4ccccc34)c(Cl)c(Cl)c2O1` (stereo not drawn), 300%; in that of `O=C(O)C1Cc2c(c(Cl)c(Cl)c3nc(-c4ccccc4)oc23)O1` (stereo not drawn), 450%.

As for `O=C(O)C1Cc2c(c(Cl)cc3c(=O)c4ccccc4oc23)O1` (stereo not drawn), the Relative activity was determined as 300%. In the case of `O=C(O)C1Oc2cc3c(-c4ccccc4)noc3c(Cl)c2O1` (stereo not drawn) it was 450%. The result for `O=C(O)C1Oc2c(Cl)cc3c(-c4ccccc4)noc3c2O1` (stereo not drawn) reads 160%; that for `O=C(O)COc1cc2oc3ccccc3c(=O)c2cc1Cl`, 200%. Turning to `O=C(O)C1Cc2cc3c(=O)c4ccccc4oc3c(Cl)c2O1` (stereo not drawn), the Relative activity was determined as 200%. In the case of `O=C(O)COc1cc2c(=O)c3ccccc3oc2cc1Cl` it was 200%. The result for `O=C(O)C1Cc2c(c(Cl)cc3c(-c4ccccc4)noc23)O1` (stereo not drawn) reads 120%; that for `O=C(c1cccs1)c1cc2c(c(Cl)c1Cl)OC(C(=O)O)C2` (racemic), 350%. On to `CC1(c2ccccc2)Cc2cc(OCC(=O)O)c(Cl)c(Cl)c2C1=O` (racemic) [INDACRINONE], for which the Relative activity was 300%. In the case of `O=C(O)COc1ccc(C(=O)c2cccs2)c(Cl)c1Cl` [TICRYNAFEN] it was 160%.
